Results published in ChEMBL document CHEMBL5058577, “EUbOPEN Chemogenomics Library 2 (Multiplex)” (2022).

Test system: U2OS
Test: Multiplex assay against U2OS
Type: toxicity, cell-based
Conditions: human
Outline: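 Per cents of healthy-nucleus cells form the tubulin, mitochondrial-mass and membrane-permeability phenotype values. Live cells were stained at seeding with Hoechst33342, BioTracker Green Microtubule Cytoskeleton Dye, MitoTracker Red and Annexin V Alexa Fluor 680. After compound addition they were imaged on a CQ1 microscope at 37°C and 5% CO2, and CellPathfinder machine-learning gating split them into Hoechst high-intensity objects or normal cells, normal cells into healthy, pyknosed or fragmented nuclei, and pyknosed cells into mitotic or apoptotic.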

[1] = 12 h, 1 µM, compound concentration 1 uM, replicate 1
[2] = 12 h, 1 µM, compound concentration 1 uM, replicate 2
[3] = 12 h, 10 µM, compound concentration 10 uM, replicate 1
[4] = 12 h, 10 µM, compound concentration 10 uM, replicate 2
[5] = 24 h, 1 µM, compound concentration 1 uM, replicate 1
[6] = 24 h, 1 µM, compound concentration 1 uM, replicate 2
[7] = 24 h, 10 µM, compound concentration 10 uM, replicate 1
[8] = 24 h, 10 µM, compound concentration 10 uM, replicate 2
[9] = 48 h, 1 µM, compound concentration 1 uM, replicate 1
[10] = 48 h, 1 µM, compound concentration 1 uM, replicate 2
[11] = 48 h, 10 µM, compound concentration 10 uM, replicate 1
[12] = 48 h, 10 µM, compound concentration 10 uM, replicate 2

With CC1(COc2ccc3c(c2)ncn3-c2ccc3cccc(N4CCC(N)CC4)c3n2)COC1 [CRENOLANIB] the “Population Apoptotic (%)” value [1] was 58%, the “Population Fragmented Nuclei (%)” value [1] was 36% and the “Population Healthy Nuclei (%)” value [1] was 50%. For the same compound, the “Population Hoechst High Intensity Objects (%)” value [1] was 9%, the “Population Membrane Permeable-Phenotype (%)” value [1] was 87% and the “Population Mitochondria Different-Phenotype (%)” value [1] was 51%. For the same compound, the “Population Mitotic Cells (%)” value [1] was 41%, the “Population Normal (%)” value [1] was 90% and the “Population Pyknosed Nuclei (%)” value [1] was 13%. The “Population Tubulin-Different-Phenotype (%)” value [1] was 92%, the “Total Cell Count” value [1] was 143 and the “Population Apoptotic (%)” value [2] was 25%. The “Population Fragmented Nuclei (%)” value [2] was 28%, the “Population Healthy Nuclei (%)” value [2] was 60% and the “Population Hoechst High Intensity Objects (%)” value [2] was 13%. For the same compound, the “Population Membrane Permeable-Phenotype (%)” value [2] was 82%, the “Population Mitochondria Different-Phenotype (%)” value [2] was 73% and the “Population Mitotic Cells (%)” value [2] was 75%. The “Population Normal (%)” value [2] was 86%, the “Population Pyknosed Nuclei (%)” value [2] was 10% and the “Population Tubulin-Different-Phenotype (%)” value [2] was 88%. The “Total Cell Count” value [2] was 86, the “Population Apoptotic (%)” value [3] was 81% and the “Population Fragmented Nuclei (%)” value [3] was 43%. The “Population Healthy Nuclei (%)” value [3] was 11%, the “Population Hoechst High Intensity Objects (%)” value [3] was 21% and the “Population Membrane Permeable-Phenotype (%)” value [3] was 76%. The “Population Mitochondria Different-Phenotype (%)” value [3] was 80%, the “Population Mitotic Cells (%)” value [3] was 18% and the “Population Normal (%)” value [3] was 78%. For the same compound, the “Population Pyknosed Nuclei (%)” value [3] was 44%, the “Population Tubulin-Different-Phenotype (%)” value [3] was 88% and the “Total Cell Count” value [3] was 274. For the same compound, the “Population Apoptotic (%)” value [4] was 92%, the “Population Fragmented Nuclei (%)” value [4] was 37% and the “Population Healthy Nuclei (%)” value [4] was 21%. The “Population Hoechst High Intensity Objects (%)” value [4] was 24%, the “Population Membrane Permeable-Phenotype (%)” value [4] was 47% and the “Population Mitochondria Different-Phenotype (%)” value [4] was 76%. For the same compound, the “Population Mitotic Cells (%)” value [4] was 7%, the “Population Normal (%)” value [4] was 75% and the “Population Pyknosed Nuclei (%)” value [4] was 41%. For the same compound, the “Population Tubulin-Different-Phenotype (%)” value [4] was 85%, the “Population Apoptotic (%)” value [5] was 71% and the “Population Fragmented Nuclei (%)” value [5] was 39%. For the same compound, the “Population Healthy Nuclei (%)” value [5] was 45%, the “Population Hoechst High Intensity Objects (%)” value [5] was 9% and the “Population Membrane Permeable-Phenotype (%)” value [5] was 71%. The “Population Mitochondria Different-Phenotype (%)” value [5] was 62%, the “Population Mitotic Cells (%)” value [5] was 28% and the “Population Normal (%)” value [5] was 90%. For the same compound, the “Population Pyknosed Nuclei (%)” value [5] was 14%, the “Population Tubulin-Different-Phenotype (%)” value [5] was 87% and the “Total Cell Count” value [5] was 156. The “Population Apoptotic (%)” value [6] was 54%, the “Population Fragmented Nuclei (%)” value [6] was 25% and the “Population Healthy Nuclei (%)” value [6] was 62%. The “Population Hoechst High Intensity Objects (%)” value [6] was 10%, the “Population Membrane Permeable-Phenotype (%)” value [6] was 67% and the “Population Mitochondria Different-Phenotype (%)” value [6] was 67%. For the same compound, the “Population Mitotic Cells (%)” value [6] was 45%, the “Population Normal (%)” value [6] was 89% and the “Population Pyknosed Nuclei (%)” value [6] was 12%. For the same compound, the “Population Tubulin-Different-Phenotype (%)” value [6] was 72%, the “Total Cell Count” value [6] was 98 and the “Population Apoptotic (%)” value [7] was 93%. For the same compound, the “Population Fragmented Nuclei (%)” value [7] was 46%, the “Population Healthy Nuclei (%)” value [7] was 8% and the “Population Hoechst High Intensity Objects (%)” value [7] was 37%. For the same compound, the “Population Membrane Permeable-Phenotype (%)” value [7] was 42%, the “Population Mitochondria Different-Phenotype (%)” value [7] was 50% and the “Population Mitotic Cells (%)” value [7] was 6%. The “Population Normal (%)” value [7] was 62%, the “Population Pyknosed Nuclei (%)” value [7] was 45% and the “Population Tubulin-Different-Phenotype (%)” value [7] was 50%. The “Total Cell Count” value [7] was 254, the “Population Apoptotic (%)” value [8] was 100% and the “Population Fragmented Nuclei (%)” value [8] was 53%. The “Population Healthy Nuclei (%)” value [8] was 11%, the “Population Hoechst High Intensity Objects (%)” value [8] was 36% and the “Population Membrane Permeable-Phenotype (%)” value [8] was 44%. The “Population Mitochondria Different-Phenotype (%)” value [8] was 77%, the “Population Mitotic Cells (%)” value [8] was 0% and the “Population Normal (%)” value [8] was 63%. For the same compound, the “Population Pyknosed Nuclei (%)” value [8] was 34%, the “Population Tubulin-Different-Phenotype (%)” value [8] was 77% and the “Population Apoptotic (%)” value [9] was 88%. The “Population Fragmented Nuclei (%)” value [9] was 41%, the “Population Healthy Nuclei (%)” value [9] was 43% and the “Population Hoechst High Intensity Objects (%)” value [9] was 8%. For the same compound, the “Population Membrane Permeable-Phenotype (%)” value [9] was 35%, the “Population Mitochondria Different-Phenotype (%)” value [9] was 40% and the “Population Mitotic Cells (%)” value [9] was 12%. The “Population Normal (%)” value [9] was 91%, the “Population Pyknosed Nuclei (%)” value [9] was 14% and the “Population Tubulin-Different-Phenotype (%)” value [9] was 44%. For the same compound, the “Total Cell Count” value [9] was 186, the “Population Apoptotic (%)” value [10] was 62% and the “Population Fragmented Nuclei (%)” value [10] was 37%. For the same compound, the “Population Healthy Nuclei (%)” value [10] was 48%, the “Population Hoechst High Intensity Objects (%)” value [10] was 4% and the “Population Membrane Permeable-Phenotype (%)” value [10] was 53%. For the same compound, the “Population Mitochondria Different-Phenotype (%)” value [10] was 37%, the “Population Mitotic Cells (%)” value [10] was 37% and the “Population Normal (%)” value [10] was 95%. For the same compound, the “Population Pyknosed Nuclei (%)” value [10] was 13%, the “Population Tubulin-Different-Phenotype (%)” value [10] was 51% and the “Population Apoptotic (%)” value [11] was 100%. The “Population Fragmented Nuclei (%)” value [11] was 51%, the “Population Healthy Nuclei (%)” value [11] was 11% and the “Population Hoechst High Intensity Objects (%)” value [11] was 42%. For the same compound, the “Population Membrane Permeable-Phenotype (%)” value [11] was 43%, the “Population Mitochondria Different-Phenotype (%)” value [11] was 37% and the “Population Mitotic Cells (%)” value [11] was 0%. For the same compound, the “Population Normal (%)” value [11] was 58%, the “Population Pyknosed Nuclei (%)” value [11] was 37% and the “Population Tubulin-Different-Phenotype (%)” value [11] was 56%. For the same compound, the “Total Cell Count” value [11] was 250, the “Population Fragmented Nuclei (%)” value [12] was 57% and the “Population Healthy Nuclei (%)” value [12] was 13%. The “Population Hoechst High Intensity Objects (%)” value [12] was 29%, the “Population Membrane Permeable-Phenotype (%)” value [12] was 50% and the “Population Mitochondria Different-Phenotype (%)” value [12] was 35%. The “Population Normal (%)” value [12] was 70%, the “Population Pyknosed Nuclei (%)” value [12] was 28% and the “Population Tubulin-Different-Phenotype (%)” value [12] was 28%. The “Total Cell Count” value [12] was 144.
